Laboratory results as given in the M2OR odorant receptor database.

Assays:
Settings in all cases: stereoisomer not certain
[1] = biological target: T1, OR13C2 (Homo sapiens) (UniProt Q8NGS9)
T1 sequence (whole entry): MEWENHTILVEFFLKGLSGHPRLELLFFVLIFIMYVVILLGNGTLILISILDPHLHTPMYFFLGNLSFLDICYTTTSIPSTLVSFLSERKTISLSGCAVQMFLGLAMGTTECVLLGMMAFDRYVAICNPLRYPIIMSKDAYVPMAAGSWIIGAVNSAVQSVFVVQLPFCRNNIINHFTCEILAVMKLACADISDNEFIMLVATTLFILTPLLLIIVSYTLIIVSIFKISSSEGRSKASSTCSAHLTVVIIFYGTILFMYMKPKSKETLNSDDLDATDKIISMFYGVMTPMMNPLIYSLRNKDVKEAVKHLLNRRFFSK
Procedure, shortened: (§1)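 Transient luciferase assays in mammalian cell lines were common, though methods varied by source. The values come from published papers and their supplementary material, with extra details from the original authors when needed. Responsive refers to a measured signal the original authors judged statistically different from baseline, and non-responsive (inactive) to the remainder.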

[2] = biological target: T2, OR13C3 (Homo sapiens) (UniProt Q8NGS6)
T2 sequence (whole entry): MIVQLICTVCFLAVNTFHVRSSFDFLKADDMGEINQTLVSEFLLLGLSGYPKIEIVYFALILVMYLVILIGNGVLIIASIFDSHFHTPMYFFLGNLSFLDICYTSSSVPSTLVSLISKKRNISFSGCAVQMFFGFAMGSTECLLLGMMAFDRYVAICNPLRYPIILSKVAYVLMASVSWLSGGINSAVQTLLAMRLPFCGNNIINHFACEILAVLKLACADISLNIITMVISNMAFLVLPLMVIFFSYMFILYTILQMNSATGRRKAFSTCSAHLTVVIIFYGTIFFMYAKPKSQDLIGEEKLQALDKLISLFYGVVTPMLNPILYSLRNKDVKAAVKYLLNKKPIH
Procedure, shortened: as §1

[3] = biological target: T3, OR13C4 (Homo sapiens) (UniProt Q8NGS5)
T3 sequence (whole entry): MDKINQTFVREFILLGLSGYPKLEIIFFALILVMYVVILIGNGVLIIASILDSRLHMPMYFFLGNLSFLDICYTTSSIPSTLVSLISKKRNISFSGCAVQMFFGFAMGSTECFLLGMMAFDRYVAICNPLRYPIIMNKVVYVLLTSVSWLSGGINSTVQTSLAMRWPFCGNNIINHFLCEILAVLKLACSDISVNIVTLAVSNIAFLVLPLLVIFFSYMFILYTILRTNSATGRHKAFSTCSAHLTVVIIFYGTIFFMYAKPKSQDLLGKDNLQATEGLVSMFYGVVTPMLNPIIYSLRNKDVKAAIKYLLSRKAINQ
Procedure, shortened: as §1

[4] = biological target: T4, OR13C5 (Homo sapiens) (UniProt Q8NGS8)
T4 sequence (whole entry): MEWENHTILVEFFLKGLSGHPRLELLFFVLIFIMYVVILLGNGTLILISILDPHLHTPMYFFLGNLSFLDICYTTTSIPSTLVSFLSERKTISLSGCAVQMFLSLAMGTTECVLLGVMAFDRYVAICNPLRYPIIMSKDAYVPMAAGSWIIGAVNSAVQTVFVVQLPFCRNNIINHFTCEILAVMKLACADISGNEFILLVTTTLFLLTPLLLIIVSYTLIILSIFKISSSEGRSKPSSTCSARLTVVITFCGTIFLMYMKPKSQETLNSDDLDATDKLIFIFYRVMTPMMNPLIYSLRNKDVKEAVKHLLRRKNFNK
Procedure, shortened: as §1

[5] = biological target: T5, OR13C8 (Homo sapiens) (UniProt Q8NGS7)
T5 sequence (whole entry): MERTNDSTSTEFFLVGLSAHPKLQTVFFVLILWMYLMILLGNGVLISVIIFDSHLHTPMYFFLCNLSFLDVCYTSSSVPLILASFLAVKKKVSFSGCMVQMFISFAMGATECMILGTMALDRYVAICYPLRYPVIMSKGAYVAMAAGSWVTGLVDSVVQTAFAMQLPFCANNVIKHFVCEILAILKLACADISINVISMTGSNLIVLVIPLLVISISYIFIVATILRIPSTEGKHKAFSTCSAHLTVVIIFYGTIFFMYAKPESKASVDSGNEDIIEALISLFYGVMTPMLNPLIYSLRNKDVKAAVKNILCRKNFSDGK
Procedure, shortened: as §1

[6] = biological target: T6, OR13C9 (Homo sapiens) (UniProt Q8NGT0)
T6 sequence (whole entry): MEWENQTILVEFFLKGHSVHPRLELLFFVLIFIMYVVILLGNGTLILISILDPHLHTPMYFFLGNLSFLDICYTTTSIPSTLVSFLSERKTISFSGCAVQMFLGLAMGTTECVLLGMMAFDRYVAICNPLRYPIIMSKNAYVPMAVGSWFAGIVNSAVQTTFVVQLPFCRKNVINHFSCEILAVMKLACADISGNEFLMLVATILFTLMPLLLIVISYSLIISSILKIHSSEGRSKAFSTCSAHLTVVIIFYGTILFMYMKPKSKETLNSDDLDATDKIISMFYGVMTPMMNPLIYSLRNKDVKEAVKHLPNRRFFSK
Procedure, shortened: as §1

[7] = biological target: T7, OR13D1 (Homo sapiens) (UniProt Q8NGV5)
T7 sequence (whole entry): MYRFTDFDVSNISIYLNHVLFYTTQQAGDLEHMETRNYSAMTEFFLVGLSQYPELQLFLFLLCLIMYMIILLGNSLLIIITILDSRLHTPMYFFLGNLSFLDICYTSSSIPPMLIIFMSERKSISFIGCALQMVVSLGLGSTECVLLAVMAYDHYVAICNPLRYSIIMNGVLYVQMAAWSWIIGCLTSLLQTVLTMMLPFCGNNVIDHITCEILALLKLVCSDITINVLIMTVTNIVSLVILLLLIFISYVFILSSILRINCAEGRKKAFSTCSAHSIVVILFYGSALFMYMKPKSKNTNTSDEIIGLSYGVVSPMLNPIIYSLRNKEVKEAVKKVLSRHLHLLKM
Procedure, shortened: as §1

[8] = biological target: T8, OR13F1 (Homo sapiens) (UniProt Q8NGS4)
T8 sequence (whole entry): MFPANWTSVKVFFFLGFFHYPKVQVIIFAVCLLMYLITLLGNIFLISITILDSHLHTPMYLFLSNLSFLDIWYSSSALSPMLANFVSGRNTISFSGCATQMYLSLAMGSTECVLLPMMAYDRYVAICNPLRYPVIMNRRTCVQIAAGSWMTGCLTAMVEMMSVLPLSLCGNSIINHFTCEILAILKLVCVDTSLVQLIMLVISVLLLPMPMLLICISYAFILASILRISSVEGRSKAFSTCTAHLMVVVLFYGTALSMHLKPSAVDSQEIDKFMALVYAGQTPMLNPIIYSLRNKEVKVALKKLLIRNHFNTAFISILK
Procedure, shortened: as §1

[9] = biological target: T9, OR13G1 (Homo sapiens) (UniProt Q8NGZ3)
T9 sequence (whole entry): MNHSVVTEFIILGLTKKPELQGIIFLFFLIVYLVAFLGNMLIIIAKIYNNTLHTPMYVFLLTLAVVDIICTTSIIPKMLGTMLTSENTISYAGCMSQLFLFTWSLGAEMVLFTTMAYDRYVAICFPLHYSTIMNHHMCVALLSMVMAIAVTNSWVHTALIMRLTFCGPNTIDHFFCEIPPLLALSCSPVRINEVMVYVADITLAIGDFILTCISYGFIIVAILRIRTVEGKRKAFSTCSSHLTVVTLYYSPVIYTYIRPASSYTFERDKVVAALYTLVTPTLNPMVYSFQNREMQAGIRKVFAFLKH
Procedure, shortened: as §1

Measured: odorant receptor agonist call;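 further: active if original authors judged signal statistically different from baseline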

CCC1OC(C)=C(O)C1=O (centres undefined)
inactive: all assays above
